Converted amounts (≈) assume the structure as drawn. The source made the active and inactive calls. The calls are words filed in the database; no cut-off is given here.
Tests used:
Candida albicans [1] = assay: Antifungal activity against Candida albicans ATCC 96901 after 47 hrs by broth microdilution method; assay type: functional; conditions: ATCC 96901, 47 h
Outline: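 Fluconazole-resistant or susceptible-dose-dependent ATCC C. albicans strains were tested by CLSI M27-A2 broth microdilution in RPMI 1640–0.165 M MOPS, pH 7.0, with a final inoculum of 1.1–1.5 × 10^3 CFU/ml at 35°C for about 47 h. MIC was the lowest concentration with a prominent (~50%) turbidity decrease relative to growth control; amphotericin B was read at complete inhibition.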

Candida parapsilosis = assay: Antifungal activity against Candida parapsilosis clinical isolates after 48 hrs by broth microdilution method; assay type: functional; conditions: Lodderomyces parapsilosis
Outline: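 Japanese hospital Candida isolates were tested by CLSI M27-A2 broth microdilution in RPMI 1640–MOPS, pH 7.0, with inocula of 0.57–2.5 × 10^3 CFU/ml at 35°C for about 48 h. Inocula came from 24-h potato dextrose agar cultures. MIC was the lowest concentration with about 50% turbidity reduction versus growth control (complete inhibition for amphotericin B). Range, MIC50 and MIC90 were reported.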

Aspergillus nidulans = assay: Antifungal activity against Aspergillus nidulans NBRC 33017 after 48 hrs by broth microdilution method; assay type: functional; conditions: NBRC 33017, 48 h
Outline: (§1)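 CLSI M27-A2 (yeasts) / M38-A (moulds) broth microdilution in RPMI 1640 buffered to pH 7.0 with 0.165 M MOPS. Malassezia furfur got the same medium supplemented with glucose, bile salts, glycerol, glycerol monostearate and Tween 20. Final inoculum 0.65 × 10^3–2.5 × 10^3 CFU/ml for yeasts and 0.87 × 10^4–3.8 × 10^4 CFU/ml for filamentous fungi. Incubation at 35°C except M. racemosus and F. solani, which were held at 30°C.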

Aspergillus fumigatus [2] = assay: Antifungal activity against Aspergillus fumigatus ATCC 16424 after 48 hrs by broth microdilution method; assay type: functional; conditions: ATCC 16424, 48 h
Outline: (§2)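 CLSI M27-A2 (yeasts) or M38-A (A. fumigatus) broth microdilution in RPMI 1640 buffered to pH 7.0 with 0.165 M MOPS. Final inocula were 0.65–2.5 × 10^3 CFU/ml for yeasts and 0.87–3.8 × 10^4 CFU/ml for filamentous fungi. Incubation was at 35°C for about 48 h (72 h for C. neoformans). MIC was the lowest concentration giving a prominent (~50%) turbidity drop versus growth control; amphotericin B required complete inhibition.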

Aspergillus fumigatus [3] = assay: Antifungal activity against Aspergillus fumigatus TIMM 0063 after 48 hrs by broth microdilution method; assay type: functional; conditions: TIMM 0063, 48 h; outline: as §1
Malassezia furfur = assay: Antifungal activity against Malassezia furfur NBRC 0656 after 48 hrs by broth microdilution method; assay type: functional; conditions: NBRC 0656, 48 h; outline: as §1
Cryptococcus neoformans = assay: Antifungal activity against Cryptococcus neoformans TIMM 0354 after 72 hrs by broth microdilution method; assay type: functional; conditions: TIMM 0354, 72 h; outline: as §2
Candida albicans [4] = assay: Antifungal activity against Candida albicans TIMM 1623 infected ICR mouse after 6 days; assay type: functional; conditions: TIMM 1623, 144 h
Outline: (§3)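 Male ICR mice, 4 weeks old and SPF, were made neutropenic with intraperitoneal cyclophosphamide. The schedule was 200 mg/kg on day −3 (day −4 for Cryptococcus) plus 100 mg/kg on day +1. Infection was by tail-vein injection of 0.2 ml suspension: C. albicans 3.0 × 10^4, C. neoformans 9.1 × 10^4, A. fumigatus conidia 8.4 × 10^4 CFU/mouse. Drugs were given subcutaneously once daily for 7 days from 2 h post-infection; controls received saline. Groups had 8–10 mice.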

Candida albicans [5] = assay: Antifungal activity against Candida albicans TIMM 1623 after 48 hrs by broth microdilution method; assay type: functional; conditions: TIMM 1623, 48 h; outline: as §1
Candida albicans [6] = assay: Antifungal activity against Candida albicans ATCC 10261 after 48 hrs by broth microdilution method; assay type: functional; conditions: ATCC 10261, 48 h; outline: as §1
Trichosporon asahii = assay: Antifungal activity against Trichosporon asahii JCM 2466 after 48 hrs by broth microdilution method; assay type: functional; conditions: JCM 2466, 48 h; outline: as §1
Candida dubliniensis = assay: Antifungal activity against Candida dubliniensis ATCC MYA-577 after 48 hrs by broth microdilution method; assay type: functional; conditions: ATCC MYA-577, 48 h; outline: as §1
Mucor racemosus = assay: Antifungal activity against Mucor racemosus NBRC5403 after 24 hrs by broth microdilution method; assay type: functional; conditions: NBRC5403, 24 h
Saccharomyces cerevisiae = assay: Antifungal activity against Saccharomyces cerevisiae ATCC 24657 after 48 hrs by broth microdilution method; assay type: functional; conditions: ATCC 24657, 48 h; outline: as §1
Candida albicans [7] = assay: Antifungal activity against Candida albicans ATCC 90028 after 48 hrs by broth microdilution method; assay type: functional; conditions: ATCC 90028, 48 h; outline: as §1
[8] = system: Meyerozyma guilliermondii; assay: Antifungal activity against Candida guilliermondii clinical isolates after 48 hrs by broth microdilution method; assay type: functional
Outline: (§4)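 Clinical isolates from Japanese hospitals or culture collections were tested by broth microdilution in RPMI 1640-MOPS. Inoculum was 0.57 × 10^3–2.5 × 10^3 CFU/ml for yeasts and 0.4 × 10^4–3.3 × 10^4 CFU/ml for filamentous fungi. Incubation was at 35°C for about 48 h, or 72 h where footnoted. Results were summarised as MIC range, MIC50 and MIC90.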

Pichia kudriavzevii = assay: Antifungal activity against Candida krusei IFO 0584 after 48 hrs by broth microdilution method; assay type: functional; conditions: IFO 0584, 48 h; outline: as §1
Aspergillus fumigatus [9] = assay: Antifungal activity against Aspergillus fumigatus IFM 49895 after 48 hrs by broth microdilution method; assay type: functional; conditions: IFM 49895, 48 h; outline: as §1
Aspergillus fumigatus [10] = assay: Antifungal activity against Aspergillus fumigatus IFM 46895 infected ICR mouse assessed as delay in mortality of mouse at 1 mg/kg after 6 days; assay type: functional, organism-based; parameters: dose 1 mg/kg; outline: as §3
Aspergillus niger = assay: Antifungal activity against Aspergillus niger NBRC 33023 after 48 hrs by broth microdilution method; assay type: functional; conditions: NBRC 33023, 48 h; outline: as §1
Lichtheimia corymbifera = assay: Antifungal activity against Absidia corymbifera NBRC 4009 after 24 hrs by broth microdilution method; assay type: functional; conditions: NBRC 4009, 24 h; outline: as §1
Candida albicans [11] = assay: Antifungal activity against Candida albicans clinical isolates after 48 hrs by broth microdilution method; assay type: functional; outline: as §4
Candida tropicalis = assay: Antifungal activity against Candida tropicalis IFO 1400 after 48 hrs by broth microdilution method; assay type: functional; conditions: IFO 1400, 48 h; outline: as §1
Aspergillus fumigatus [12] = assay: Antifungal activity against Aspergillus fumigatus clinical isolates after 48 hrs by broth microdilution method; assay type: functional; outline: as §4

C[C@@H]1[C@H](O)[C@@H](C)/C=C/C=C/C=C/C=C/C=C/C=C/C=C/[C@H](O[C@@H]2O[C@H](C)[C@@H](O)[C@H](N)[C@@H]2O)C[C@@H]2O[C@](O)(C[C@@H](O)C[C@@H](O)[C@H](O)CC[C@@H](O)C[C@@H](O)CC(=O)O[C@H]1C)C[C@H](O)[C@H]2C(=O)O [AMPHOTERICIN B]
MIC (Candida albicans [1]): 1 µg/mL (≈ 1.08 µM) | MIC50 (Candida parapsilosis): 2 µg/mL (≈ 2.16 µM) | MIC90 (Candida parapsilosis): 2 µg/mL (≈ 2.16 µM) | MFC (Aspergillus nidulans): 2 µg/mL (≈ 2.16 µM) | MIC (Aspergillus nidulans): 2 µg/mL (≈ 2.16 µM) | MFC (Aspergillus fumigatus [2]): 2 µg/mL (≈ 2.16 µM) | MIC (Aspergillus fumigatus [2]): 1 µg/mL (≈ 1.08 µM) | MFC (Aspergillus fumigatus [3]): 2 µg/mL (≈ 2.16 µM) | MIC (Aspergillus fumigatus [3]): 2 µg/mL (≈ 2.16 µM) | MFC (Malassezia furfur): 64 µg/mL (≈ 69.3 µM) | MIC (Malassezia furfur): 0.5 µg/mL (≈ 0.541 µM) | MFC (Cryptococcus neoformans): 1 µg/mL (≈ 1.08 µM) | MIC (Cryptococcus neoformans): 1 µg/mL (≈ 1.08 µM) | ED50 (Candida albicans [4]): 0.0466 mg/kg | MFC (Candida albicans [5]): > 1 µg/mL | MIC (Candida albicans [5]): 1 µg/mL (≈ 1.08 µM) | MFC (Candida albicans [6]): 2 µg/mL (≈ 2.16 µM) | MIC (Candida albicans [6]): 1 µg/mL (≈ 1.08 µM) | MFC (Trichosporon asahii): 4 µg/mL (≈ 4.33 µM) | MIC (Trichosporon asahii): 2 µg/mL (≈ 2.16 µM) | MFC (Candida dubliniensis): 2 µg/mL (≈ 2.16 µM) | MIC (Candida dubliniensis): 1 µg/mL (≈ 1.08 µM) | MFC (Mucor racemosus): 2 µg/mL (≈ 2.16 µM) | MIC (Mucor racemosus): 1 µg/mL (≈ 1.08 µM) | MFC (Saccharomyces cerevisiae): 2 µg/mL (≈ 2.16 µM) | MIC (Saccharomyces cerevisiae): 1 µg/mL (≈ 1.08 µM) | MFC (Candida albicans [7]): 1 µg/mL (≈ 1.08 µM) | MIC (Candida albicans [7]): 1 µg/mL (≈ 1.08 µM) | MIC50 [8]: 1 µg/mL (≈ 1.08 µM) | MIC90 [8]: 1 µg/mL (≈ 1.08 µM) | MFC (Pichia kudriavzevii): 2 µg/mL (≈ 2.16 µM) | MIC (Pichia kudriavzevii): 2 µg/mL (≈ 2.16 µM) | MFC (Aspergillus fumigatus [9]): 2 µg/mL (≈ 2.16 µM) | MIC (Aspergillus fumigatus [9]): 2 µg/mL (≈ 2.16 µM) | Activity (Aspergillus fumigatus [10]): Active | MFC (Aspergillus niger): 2 µg/mL (≈ 2.16 µM) | MIC (Aspergillus niger): 2 µg/mL (≈ 2.16 µM) | MFC (Lichtheimia corymbifera): > 64 µg/mL | MIC (Lichtheimia corymbifera): 2 µg/mL (≈ 2.16 µM) | MIC50 (Candida albicans [11]): 2 µg/mL (≈ 2.16 µM) | MIC90 (Candida albicans [11]): 2 µg/mL (≈ 2.16 µM) | MFC (Candida tropicalis): 1 µg/mL (≈ 1.08 µM) | MIC (Candida tropicalis): 1 µg/mL (≈ 1.08 µM) | MIC50 (Aspergillus fumigatus [12]): 2 µg/mL (≈ 2.16 µM) | MIC90 (Aspergillus fumigatus [12]): 2 µg/mL (≈ 2.16 µM)
